Test results: ChEMBL document CHEMBL1773042, “Antiproliferative triterpenes from the leaves and twigs of Juglans sinensis on HSC-T6 cells” (2011)

Legend:
[1] = Cell cycle arrest in rat HSC-T6 cells assessed as inhibition of DNA synthesis at G0/G1 phase at 25 uM after 24 hrs; format: functional, cell-based; parameters: scale not given: the % may be the effect or the level left
Outline: (§1)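 Cells seeded at 5 × 10^5 cells/mL for 24 h, then treated at 25 μM for 24 or 48 h; controls received vehicle. Cells were harvested, washed twice in PBS pH 7.4 and fixed overnight in ice-cold 70% ethanol at 4 °C. Stained with PI/RNase buffer for 30 min at room temperature, then flow cytometry for phase distribution. Mean ± SD, three independent experiments in triplicate wells.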

[2] = Cell cycle arrest in rat HSC-T6 cells assessed as inhibition of DNA synthesis at G2/M phase at 25 uM after 48 hrs; format: functional, cell-based; parameters: scale not given: the % may be the effect or the level left; outline: as §1
[3] = Antiproliferative activity against rat HSC-T6 cells at 50 uM after 48 hrs by MTT assay; format: functional; conditions: HSC-T6, 48 h
[4] = Cell cycle arrest in rat HSC-T6 cells assessed as inhibition of DNA synthesis at G2/M phase at 25 uM after 24 hrs; format: functional, cell-based; parameters: scale not given: the % may be the effect or the level left; outline: as §1
[5] = Cell cycle arrest in rat HSC-T6 cells assessed as inhibition of DNA synthesis at sub-G1 phase at 25 uM after 24 hrs; format: functional, cell-based; parameters: scale not given: the % may be the effect or the level left; outline: as §1
[6] = Cell cycle arrest in rat HSC-T6 cells assessed as inhibition of DNA synthesis at G0/G1 phase at 25 uM after 48 hrs; format: functional, cell-based; parameters: scale not given: the % may be the effect or the level left; outline: as §1
[7] = Antiproliferative activity against rat HSC-T6 cells at 100 uM after 48 hrs by MTT assay; format: functional; conditions: HSC-T6, 48 h
Outline: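 HSC-T6 (immortalized rat hepatic stellate line) kept in DMEM with 10% heat-inactivated FBS, penicillin/streptomycin, 37 °C, 5% CO2. Seeded at 5 × 10^4 cells/mL, grown 24 h, then exposed 48 h to vehicle or compound (10–100 μM, DMSO final 0.1%). MTT 2 mg/mL for 2 h, absorbance at 540 nm. Proliferation given as 100 × treated/vehicle absorbance. Mean of three independent experiments.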

[8] = Cell cycle arrest in rat HSC-T6 cells assessed as inhibition of DNA synthesis at S phase at 25 uM after 24 hrs; format: functional, cell-based; parameters: scale not given: the % may be the effect or the level left; outline: as §1
[9] = Antiproliferative activity against rat HSC-T6 cells at 10 uM after 48 hrs by MTT assay; format: functional; conditions: HSC-T6, 48 h
[10] = Cell cycle arrest in rat HSC-T6 cells assessed as inhibition of DNA synthesis at S phase at 25 uM after 48 hrs; format: functional, cell-based; parameters: scale not given: the % may be the effect or the level left; outline: as §1
[11] = Cell cycle arrest in rat HSC-T6 cells assessed as inhibition of DNA synthesis at sub-G1 phase at 25 uM after 48 hrs; format: functional, cell-based; parameters: scale not given: the % may be the effect or the level left; outline: as §1
HSC-T6 [12] = assay: Induction of apoptosis in rat HSC-T6 cells assessed as change in cell morphology after 48 hrs by phase contrast microscopy; format: functional, cell-based
HSC-T6 [13] = assay: Induction of apoptosis in rat HSC-T6 cells assessed as change in cell morphology at 10 to 50 uM by phase contrast microscopy; format: functional, cell-based; conditions: TDE = time-dependent effect
HSC-T6 [14] = assay: Induction of apoptosis in rat HSC-T6 cells assessed as change in cell morphology after 24 hrs by phase contrast microscopy; format: functional, cell-based
[15] = Induction of apoptosis in rat HSC-T6 cells assessed as late apoptotic cells at 10 uM after 24 hrs using Annexin V-FITC staining by flow cytometry; format: functional
Outline: (§2)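 After 24 h seeding at 5 × 10^5 cells/mL, HSC-T6 cells were treated at 10 or 25 μM for 24 or 48 h, then collected and washed twice with PBS. Annexin-V/PI double staining with flow cytometry separated Annexin-V+/PI− (early apoptotic), Annexin-V+/PI+ (late apoptotic) and Annexin-V−/PI+ (dead) cells, expressed as percentages. Data representative of three independent experiments.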

[16] = Induction of apoptosis in rat HSC-T6 cells assessed as late apoptotic cells at 25 uM after 24 hrs using Annexin V-FITC staining by flow cytometry; format: functional; outline: as §2
[17] = Induction of apoptosis in rat HSC-T6 cells assessed as early apoptotic cells at 10 uM after 48 hrs using Annexin V-FITC staining by flow cytometry; format: functional; outline: as §2
[18] = Induction of apoptosis in rat HSC-T6 cells assessed as early apoptotic cells at 25 uM after 48 hrs using Annexin V-FITC staining by flow cytometry; format: functional; outline: as §2
[19] = Induction of apoptosis in rat HSC-T6 cells assessed as late apoptotic cells at 25 uM after 48 hrs using Annexin V-FITC staining by flow cytometry; format: functional; outline: as §2
[20] = Induction of apoptosis in rat HSC-T6 cells assessed as late apoptotic cells at 10 uM after 48 hrs using Annexin V-FITC staining by flow cytometry; format: functional; outline: as §2
[21] = Induction of apoptosis in rat HSC-T6 cells assessed as early apoptotic cells at 25 uM after 24 hrs using Annexin V-FITC staining by flow cytometry; format: functional; outline: as §2
[22] = Induction of apoptosis in rat HSC-T6 cells assessed as viable cells at 25 uM after 48 hrs using Annexin V-FITC staining by flow cytometry; format: functional; conditions: HSC-T6, 48 h, read-out: Activity; outline: as §2
[23] = Induction of apoptosis in rat HSC-T6 cells assessed as viable cells at 10 uM after 48 hrs using Annexin V-FITC staining by flow cytometry; format: functional; conditions: HSC-T6, 48 h, read-out: Activity; outline: as §2
[24] = Induction of apoptosis in rat HSC-T6 cells assessed as viable cells at 25 uM after 24 hrs using Annexin V-FITC staining by flow cytometry; format: functional; conditions: HSC-T6, 24 h, read-out: Activity; outline: as §2
[25] = Induction of apoptosis in rat HSC-T6 cells assessed as dead cells at 25 uM after 24 hrs using Annexin V-FITC staining by flow cytometry; format: functional
Outline: (§3)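 HSC-T6 cells seeded at 5 × 10^5 cells/mL in 12-well plates for 24 h, then exposed to compound at 10 or 25 μM for 24 or 48 h. Harvested, washed twice in PBS pH 7.4, stained with Annexin-V/PI and analysed by flow cytometry. Dead cells scored as Annexin-V−/PI+, given as percentage. Representative of three independent experiments.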

[26] = Induction of apoptosis in rat HSC-T6 cells assessed as viable cells at 10 uM after 24 hrs using Annexin V-FITC staining by flow cytometry; format: functional; conditions: HSC-T6, 24 h, read-out: Activity; outline: as §2
[27] = Induction of apoptosis in rat HSC-T6 cells assessed as dead cells at 10 uM after 24 hrs using Annexin V-FITC staining by flow cytometry; format: functional; outline: as §3
[28] = Induction of apoptosis in rat HSC-T6 cells assessed as dead cells at 10 uM after 48 hrs using Annexin V-FITC staining by flow cytometry; format: functional; outline: as §3
[29] = Induction of apoptosis in rat HSC-T6 cells assessed as early apoptotic cells at 10 uM after 24 hrs using Annexin V-FITC staining by flow cytometry; format: functional; outline: as §2
[30] = Induction of apoptosis in rat HSC-T6 cells assessed as dead cells at 25 uM after 48 hrs using Annexin V-FITC staining by flow cytometry; format: functional; outline: as §3

SMILES | Activity [1] [%] | Activity [2] [%] | Activity [4] [%] | Activity [5] [%] | Activity [6] [%] | inhibition at 100 µM [7] [%] | Activity [8] [%] | Activity [10] [%] | Activity [11] [%] | Activity (HSC-T6 [12]) | Activity (HSC-T6 [13]) | Activity (HSC-T6 [14]) | also measured
O=C(O[C@@H]1Cc2c(O)cc(O)cc2O[C@@H]1c1cc(O)c(O)c(O)c1)c1cc(O)c(O)c(O)c1 [EPIGALOCATECHIN GALLATE] | 51.9 | 19.6 | 20.1 | 1.9 | 42.3 | 33.4 | 12.1 | 8.3 | 4.5 |  |  |  | inhibition at 50 µM [3]: 41.7%; inhibition at 10 µM [9]: 83.8%
CC1(C)C=C2[C@H]3CC[C@@H]4[C@@]5(C)C(=O)C[C@H](O)C(C)(C)[C@@H]5CC[C@@]4(C)[C@]3(C)CC[C@@]2(C)CC1 | 53.2 | 18.8 | 17.8 | 1.9 | 43.6 | 14.2 | 14 | 10.6 | 5 | Dose-dependent effect | tde | Dose-dependent effect | 
C[C@H]1[C@H](C)CC[C@]2(C(=O)O)CC[C@]3(C)C(=CC[C@@H]4[C@@]5(C)CCC(=O)[C@@](C)(CO)[C@@H]5CC[C@]43C)[C@H]12 |  |  |  |  |  | 77.9 |  |  |  |  |  |  | 
C=C(C)[C@@H]1CC[C@]2(C)CC[C@]3(C)[C@H](CC[C@@H]4[C@@]5(C)C[C@@H](O)[C@H](O)C(C)(C)[C@@H]5CC[C@]43C)[C@@H]12 | 55.9 | 18 | 19.3 | 1.9 | 47.2 | 11 | 13.7 | 11 | 5.4 | Dose-dependent effect | tde | Dose-dependent effect | 
C[C@H]1[C@H](C)CC[C@]2(C(=O)O)CC[C@]3(C)C(=CC[C@@H]4[C@@]5(C)CC[C@H](O)[C@@](C)(CO)[C@@H]5CC[C@]43C)[C@H]12 |  |  |  |  |  | 50 |  |  |  |  |  |  | 
C[C@H]1[C@H](C)CC[C@]2(C(=O)O)CC[C@]3(C)C(=CC[C@@H]4[C@@]5(C)C[C@@H](O)[C@H](O)C(C)(C)[C@@H]5CC[C@]43C)[C@H]12 [COROSOLIC ACID] | 44.6 | 6 | 20.6 | 12.4 | 14.7 | 15.6 | 10.6 | 4.3 | 57.7 | Dose-dependent effect | tde | Dose-dependent effect | Activity [15]: 7.12%; Activity [16]: 15.24%; Activity [17]: 10.14%; Activity [18]: 4.41%; Activity [19]: 9.23%; Activity [20]: 17.8%; Activity [21]: 10.45%; viability at 25 µM [22]: 54.5%; viability at 10 µM [23]: 66.6%; viability at 25 µM [24]: 65.5%; Activity [25]: 8.77%; viability at 10 µM [26]: 83.5%; Activity [27]: 3.16%; Activity [28]: 5.44%; Activity [29]: 6.23%; Activity [30]: 31.85%
C[C@H]1[C@H](C)CC[C@]2(C(=O)O)CC[C@]3(C)C(=CC[C@@H]4[C@@]5(C)C[C@@H](O)[C@@H](O)[C@@](C)(CO)[C@@H]5CC[C@]43C)[C@H]12 |  |  |  |  |  | 20.6 |  |  |  |  |  |  | 
C[C@H]1[C@H](C)CC[C@]2(C(=O)O)CC[C@]3(C)C(=CC[C@@H]4[C@@]5(C)CC[C@H](O)C(C)(C)[C@@H]5CC[C@]43C)[C@H]12 [URSOLIC ACID] | 56.4 | 16.7 | 18.9 | 2.9 | 39.7 | 14.8 | 11.9 | 9.6 | 17 | Dose-dependent effect | tde | Dose-dependent effect | 
